# Data: ChEMBL document CHEMBL4373659, “Synthetic studies on the reverse antibiotic natural products, the nybomycins” (2019)
# Active and inactive are the calls of the source. The calls are words filed in the database; no cut-off is given here.
# Legend:
# [1] = system: Staphylococcus aureus; experiment: Antibacterial activity against fluoroquinolone sensitive Staphylococcus aureus SH1000 assessed as zone of inhibition at 1 mmol after 24 hrs Kirby-Bauer disc diffusion method; format: functional
# Method in brief: (§1)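 Compounds dissolved in CHCl3 as 1 mmol or 10 mmol solutions; 20 µL loaded per sterile 6 mm paper disc and dried 30 min at 37 °C; 7 discs per concentration. Single colony grown in Mueller-Hinton broth with aeration for 6 h at 37 °C, diluted in PBS to 0.5 McFarland, then swabbed in three directions onto Mueller-Hinton agar. Discs applied; incubated 24 h at 37 °C.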
# [2] = system: Staphylococcus aureus; experiment: Antibacterial activity against fluoroquinolone resistant Staphylococcus aureus USA300 JE2 assessed as zone of inhibition at 1 mmol after 24 hrs Kirby-Bauer disc diffusion method; format: functional; method in brief: as §1
# [3] = system: Staphylococcus aureus; experiment: Antibacterial activity against fluoroquinolone sensitive Staphylococcus aureus SH1000 assessed as zone of inhibition at 10 mmol after 24 hrs Kirby-Bauer disc diffusion method; format: functional
# Method in brief: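 Discs: 6 mm autoclaved paper discs each loaded with 20 μL of compound in CHCl3 (1 or 10 mmol solutions), dried 30 min at 37 °C; 7 discs per compound per level. Inoculum: single colony grown 6 h at 37 °C with aeration in Mueller-Hinton broth, diluted with PBS to 0.5 McFarland, swabbed three directions onto Mueller-Hinton agar. Plates incubated 24 h at 37 °C.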
# [4] = system: Staphylococcus aureus; experiment: Antibacterial activity against fluoroquinolone resistant Staphylococcus aureus USA300 JE2 assessed as zone of inhibition at 10 mmol after 24 hrs Kirby-Bauer disc diffusion method; format: functional; method in brief: as §1
# [5] = system: Staphylococcus aureus; experiment: Antibacterial activity against fluoroquinolone resistant Staphylococcus aureus USA300 JE2 at 32 mmol after 24 hrs Kirby-Bauer disc diffusion method; format: functional, organism-based
# [6] = system: Staphylococcus aureus; experiment: Antibacterial activity against fluoroquinolone sensitive Staphylococcus aureus SH1000 at 32 mmol after 24 hrs Kirby-Bauer disc diffusion method; format: functional, organism-based
Compound,inhibition zone (IZ) [1],inhibition zone (IZ) [2],inhibition zone (IZ) [3],inhibition zone (IZ) [4],Activity [5],Activity [6]
CCn1c(=O)cc(C)c2cc3c(C)cc(=O)n4c3c(c21)OCCC4,0 cm,0 cm,2.3 cm,2.7 cm,,
CCOc1cc(C)c2cc3c(C)cc(=O)n4c3c(c2n1)OCC4,0 cm,0 cm,0 cm,1 cm,,
O=C(O)c1cn(C2CC2)c2cc(N3CCNCC3)c(F)cc2c1=O [CIPROFLOXACIN],1.8 cm,0 cm,3.1 cm,1.2 cm,,
CCOc1cc(C)c2cc3c(C)cc(=O)n4c3c(c2n1)OC4,0 cm,0 cm,0 cm,0 cm,inactive,inactive
CCn1c(=O)cc(C)c2cc3c(C)cc(=O)n4c3c(c21)OC4,0 cm,1.4 cm,1.8 cm,2.9 cm,,
CCn1c(=O)cc(C)c2cc3c(C)cc(=O)n4c3c(c21)OCC4,0 cm,1.8 cm,2.2 cm,3.2 cm,,
CCOc1cc(C)c2cc3c(C)cc(=O)n4c3c(c2n1)OCCC4,0 cm,0 cm,0 cm,0 cm,,
